≈ marks a conversion by molar mass, not a printed value.
Assays:
[1] = Inhibition of hedgehog signaling pathway in mouse ASZ cells assessed as decrease in Gli1 mRNA expression after 48 hrs by qRT-PCR analysis; format: cell-based
Procedure, shortened: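 Murine BCC line ASZ (Ptch+/-), 80% confluent, seeded at 10,000 cells/well in 154CF medium (2% FBS), 24 h, then serum-free medium 24 h (37°C, 5% CO2). Treated 48 h with compound at 10–0.001 μM or DMSO vehicle. Gli1 mRNA measured by qRT-PCR against actin B internal control; concentrations lowering actin B were excluded. IC50 as mean ± SEM, repeat experiments in triplicate.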

[2] = Kinetic solubility of compound in pH 7.4 PBS by LC-MS/MS analysis; format: physicochemical; conditions: for solubility kinetic: PBS, read-out: Kinetic_solubility
Procedure, shortened: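 Kinetic solubility in PBS, pH 7.4; run by a CRO (Pharmaron or Cyprotex) under its standard protocol.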

Cytochrome P450 3A4 = Cytochrome P450 3A4 (Homo sapiens, UniProt P08684); test: Inhibition of CYP3A4 in human liver microsomes by LC-MS/MS analysis
Chain of Cytochrome P450 3A4 (P08684 whole entry): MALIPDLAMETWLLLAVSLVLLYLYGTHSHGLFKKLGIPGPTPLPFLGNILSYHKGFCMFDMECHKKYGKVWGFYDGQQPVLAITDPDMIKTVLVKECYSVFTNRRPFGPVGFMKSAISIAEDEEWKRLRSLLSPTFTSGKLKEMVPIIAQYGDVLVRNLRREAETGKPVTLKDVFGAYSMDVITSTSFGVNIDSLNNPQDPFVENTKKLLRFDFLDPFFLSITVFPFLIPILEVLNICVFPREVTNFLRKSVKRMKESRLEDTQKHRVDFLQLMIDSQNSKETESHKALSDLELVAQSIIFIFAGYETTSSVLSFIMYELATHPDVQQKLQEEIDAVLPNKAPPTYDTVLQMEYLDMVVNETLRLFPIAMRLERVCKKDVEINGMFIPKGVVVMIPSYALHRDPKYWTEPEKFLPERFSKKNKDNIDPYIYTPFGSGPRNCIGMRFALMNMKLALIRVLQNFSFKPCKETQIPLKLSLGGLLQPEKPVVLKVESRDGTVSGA

[3] = Half life in human liver microsomes at 1 uM by LC-MS/MS analysis
hERG (KCNH2) = hERG (KCNH2) (Homo sapiens, UniProt Q12809); test: Inhibition of human ERG expressed in CHO cells at 25 uM by electrophysiology assay relative to control; format: cell-based; conditions: CHO cells expressing human ERG
Chain of hERG (KCNH2) (Q12809 whole entry): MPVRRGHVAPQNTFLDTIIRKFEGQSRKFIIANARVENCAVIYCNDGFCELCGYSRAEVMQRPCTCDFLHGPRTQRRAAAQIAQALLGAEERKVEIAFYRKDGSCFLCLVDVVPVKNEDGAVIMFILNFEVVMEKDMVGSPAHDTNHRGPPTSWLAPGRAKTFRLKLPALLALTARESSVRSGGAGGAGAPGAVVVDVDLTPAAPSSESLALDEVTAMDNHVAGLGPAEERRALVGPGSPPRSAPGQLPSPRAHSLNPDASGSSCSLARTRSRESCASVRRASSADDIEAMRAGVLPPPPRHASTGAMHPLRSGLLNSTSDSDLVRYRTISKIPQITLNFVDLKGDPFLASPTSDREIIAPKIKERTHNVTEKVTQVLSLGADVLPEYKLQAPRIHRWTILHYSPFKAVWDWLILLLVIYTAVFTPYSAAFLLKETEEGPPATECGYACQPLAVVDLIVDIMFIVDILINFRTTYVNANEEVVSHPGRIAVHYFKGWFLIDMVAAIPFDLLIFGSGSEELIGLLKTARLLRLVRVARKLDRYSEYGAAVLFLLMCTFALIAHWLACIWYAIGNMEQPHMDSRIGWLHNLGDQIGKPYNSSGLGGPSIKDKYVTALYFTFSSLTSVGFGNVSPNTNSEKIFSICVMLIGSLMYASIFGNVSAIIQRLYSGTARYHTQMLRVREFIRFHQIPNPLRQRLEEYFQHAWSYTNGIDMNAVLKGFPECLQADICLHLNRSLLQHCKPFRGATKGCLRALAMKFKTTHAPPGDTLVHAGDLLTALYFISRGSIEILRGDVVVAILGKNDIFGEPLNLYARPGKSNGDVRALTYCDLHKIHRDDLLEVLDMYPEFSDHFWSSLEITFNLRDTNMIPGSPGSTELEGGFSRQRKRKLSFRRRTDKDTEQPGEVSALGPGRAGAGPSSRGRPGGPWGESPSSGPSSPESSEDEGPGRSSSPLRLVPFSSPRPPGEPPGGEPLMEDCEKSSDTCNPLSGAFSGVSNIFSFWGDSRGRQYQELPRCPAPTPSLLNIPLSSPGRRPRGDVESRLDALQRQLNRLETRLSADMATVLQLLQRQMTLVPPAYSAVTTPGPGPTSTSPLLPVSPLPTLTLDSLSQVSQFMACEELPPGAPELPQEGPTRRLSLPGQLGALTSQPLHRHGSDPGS

[4] = human, microsomes, 1 µM
Mus musculus [5] = species: Mus musculus; test: Potency index, ratio of IC50 for PSZ to IC50 for test compound for inhibition of hedgehog signaling pathway in mouse ASZ cells assessed as decrease in Gli1 mRNA expression after 48 hrs by qRT-PCR analysis; format: cell-based
Mus musculus [6] = species: Mus musculus; test: Inhibition of hedgehog signaling pathway in hedgehog-dependent mouse Ptch-CKO cells assessed as inhibition of cell growth

Row | Compound | IC50 [1] [nM] | solubility kinetic [2] [µM] | t1/2 [3] [h] | also measured
1 | CC(=O)c1cccc(C(=O)Nc2ccc(N3CCN(c4ccc(OC[C@@H]5CO[C@@](C)(c6ccc(F)cc6F)C5)cc4)CC3)cc2)c1 | 24 | 3.13 (≈ 1.96 µg/mL) | 1.92 | IC50 (Cytochrome P450 3A4): > 20000 nM; inhibition at 25 µM (hERG (KCNH2)): 4.2%; CLH [4]: 20 µL/min/mg
2 | CC[C@@H]([C@H](C)O)n1ncn(-c2ccc(N3CCN(c4ccc(OC[C@@H]5CO[C@@](Cn6cncn6)(c6ccc(F)cc6F)C5)cc4)CC3)cc2)c1=O [POSACONAZOLE] | 500 | – | 1.8 | Kinetic_solubility ([2]; buffer): 0.781 µM; inhibition at 25 µM (hERG (KCNH2)): 14.7%; CLH [4]: 21.5 µL/min/mg
3 | C[C@]1(c2ccc(F)cc2F)C[C@H](COc2ccc(N3CCN(c4ccc(-n5cn[nH]c5=O)cc4)CC3)cc2)CO1 | 190 | – | – | –
4 | CCC(C)n1ncn(-c2ccc(N3CCN(c4ccc(OCC5COC(Cn6cncn6)(c6ccc(Cl)cc6Cl)O5)cc4)CC3)cc2)c1=O (centres undefined) [ITRACONAZOLE] | – | 0.8 (≈ 0.565 µg/mL) | 0.45 | inhibition at 25 µM (hERG (KCNH2)): < 1%
5 | C[C@]1(c2ccc(F)cc2F)C[C@H](COc2ccc(N3CCN(c4ccc(NC(=O)c5cccc(O)c5)cc4)CC3)cc2)CO1 | 190 | 3.13 (≈ 1.88 µg/mL) | > 3 | CLH [4]: 2.23 µL/min/mg
6 | CC[C@@H](C)n1ncn(-c2ccc(N3CCN(c4ccc(OC[C@@H]5CO[C@@](C)(c6ccc(F)cc6F)C5)cc4)CC3)cc2)c1=O | 190 | – | 1.03 | IC50 (Cytochrome P450 3A4): > 20000 nM; Ratio IC50 (Mus musculus [5]): 2.5; GI50 (Mus musculus [6]): 610 nM; CLH [4]: 37.4 µL/min/mg
7 | C[C@]1(c2ccc(F)cc2F)C[C@H](COc2ccc(N3CCN(c4ccc(NC(=O)NN)cc4)CC3)cc2)CO1 | 220 | – | – | –
8 | C[C@]1(c2ccc(F)cc2F)C[C@H](COc2ccc(N3CCN(c4ccc(N)cc4)CC3)cc2)CO1 | 330 | – | – | –
9 | CC1(c2ccc(Cl)cc2Cl)OCC(COc2ccc(N3CCN(c4ccc(-n5cnn(CCC(=O)O)c5=O)cc4)CC3)cc2)O1 (centres undefined) | 12 | 0.781 (≈ 0.511 µg/mL) | – | IC50 (Cytochrome P450 3A4): > 20000 nM; inhibition at 25 µM (hERG (KCNH2)): 3.6%
10 | C[C@]1(c2ccc(F)cc2F)C[C@H](COc2ccc(N3CCN(c4ccc(NC(=O)Oc5ccccc5)cc4)CC3)cc2)CO1 | > 10000 | – | – | –

Further lines, with some results ahead:

Row | IC50 [1] [nM] | solubility kinetic [2] [µM] | t1/2 [3] [h] | Compound | also measured
11 | > 10000 | 1.56 (≈ 0.912 µg/mL) | – | C[C@]1(c2ccc(F)cc2F)C[C@H](COc2ccc(N3CCN(c4ccc(NC(=O)c5cccnc5)cc4)CC3)cc2)CO1 | –
12 | 20 | 1.56 (≈ 0.945 µg/mL) | – | C[C@]1(c2ccc(F)cc2F)C[C@H](COc2ccc(N3CCN(c4ccc(-n5cnn(CCCO)c5=O)cc4)CC3)cc2)CO1 | –
13 | 150 | – | – | C[C@]1(c2ccc(F)cc2F)C[C@H](COc2ccc(N3CCN(c4ccc(-n5cnn(CC(=O)O)c5=O)cc4)CC3)cc2)CO1 | –
14 | 32 | – | – | C[C@]1(c2ccc(F)cc2F)C[C@H](COc2ccc(N3CCN(c4ccc(-n5cnn(CCC(=O)O)c5=O)cc4)CC3)cc2)CO1 | –
15 | 740 | – | – | C[C@]1(c2ccc(F)cc2F)C[C@H](COc2ccc(N3CCN(c4ccc([N+](=O)[O-])cc4)CC3)cc2)CO1 | –
